Laboratory results published in ChEMBL document CHEMBL1123542, “Alpha-adrenoreceptor reagents. 4. Resolution of some potent selective prejunctional alpha 2-adrenoreceptor antagonists” (J Med Chem, 1986).

Columns and labels:
[1] = molecular target: T1, Adrenergic receptor alpha-1 (Rattus norvegicus, UniProt P15823+P23944+P43140); assay: Displacement of [3H]prazosin from alpha-1 adrenergic receptor from rat brain cerebral cortex; assay type: tissue-based
T1 sequence (P15823 whole entry): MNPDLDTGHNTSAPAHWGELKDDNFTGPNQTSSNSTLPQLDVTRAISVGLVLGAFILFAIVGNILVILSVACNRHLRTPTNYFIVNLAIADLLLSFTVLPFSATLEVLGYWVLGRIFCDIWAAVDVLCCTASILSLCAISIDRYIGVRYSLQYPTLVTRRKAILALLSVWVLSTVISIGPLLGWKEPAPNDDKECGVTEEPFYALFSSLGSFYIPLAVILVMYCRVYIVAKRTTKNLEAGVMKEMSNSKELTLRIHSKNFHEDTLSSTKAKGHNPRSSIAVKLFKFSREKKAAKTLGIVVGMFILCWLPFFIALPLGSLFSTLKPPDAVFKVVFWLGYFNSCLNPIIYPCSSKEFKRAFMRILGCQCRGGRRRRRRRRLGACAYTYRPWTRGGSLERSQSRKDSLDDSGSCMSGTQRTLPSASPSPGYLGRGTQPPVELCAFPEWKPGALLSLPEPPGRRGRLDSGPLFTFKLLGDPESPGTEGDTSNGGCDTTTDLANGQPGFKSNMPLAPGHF
T1 sequence (P23944 whole entry): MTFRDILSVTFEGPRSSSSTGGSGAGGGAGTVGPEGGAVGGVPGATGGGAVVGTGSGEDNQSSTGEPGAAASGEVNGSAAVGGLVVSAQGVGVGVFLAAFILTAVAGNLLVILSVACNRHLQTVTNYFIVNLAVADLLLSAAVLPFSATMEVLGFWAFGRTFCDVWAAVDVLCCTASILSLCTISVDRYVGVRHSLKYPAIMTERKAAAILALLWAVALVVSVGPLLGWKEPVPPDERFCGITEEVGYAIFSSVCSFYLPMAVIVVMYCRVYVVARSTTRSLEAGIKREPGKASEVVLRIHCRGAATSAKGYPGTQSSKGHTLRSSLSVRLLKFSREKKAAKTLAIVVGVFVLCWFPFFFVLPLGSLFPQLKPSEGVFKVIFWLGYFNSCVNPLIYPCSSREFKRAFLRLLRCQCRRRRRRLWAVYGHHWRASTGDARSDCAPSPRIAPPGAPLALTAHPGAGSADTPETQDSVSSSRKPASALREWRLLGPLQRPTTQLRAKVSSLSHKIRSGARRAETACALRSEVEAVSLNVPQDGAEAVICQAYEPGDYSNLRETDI
T1 sequence (P43140 whole entry): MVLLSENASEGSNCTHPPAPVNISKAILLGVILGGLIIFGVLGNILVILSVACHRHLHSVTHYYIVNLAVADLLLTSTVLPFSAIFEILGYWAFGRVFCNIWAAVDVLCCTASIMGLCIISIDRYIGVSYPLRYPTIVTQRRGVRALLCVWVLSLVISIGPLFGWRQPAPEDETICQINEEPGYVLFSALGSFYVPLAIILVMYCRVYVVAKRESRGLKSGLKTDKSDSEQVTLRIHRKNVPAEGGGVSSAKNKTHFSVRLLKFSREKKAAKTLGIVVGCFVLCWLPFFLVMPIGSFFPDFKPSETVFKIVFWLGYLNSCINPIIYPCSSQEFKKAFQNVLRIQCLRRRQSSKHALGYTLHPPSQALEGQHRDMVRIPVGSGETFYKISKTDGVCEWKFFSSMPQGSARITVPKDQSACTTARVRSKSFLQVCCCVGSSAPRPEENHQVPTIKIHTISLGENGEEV
Summary of the method: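 Rat cerebral cortical membranes. Ki (nM) from displacement of saturable [3H]prazosin binding at α1 sites.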

[2] = molecular target: T2, Adrenergic receptor alpha-2 (Rattus norvegicus, UniProt P22086+P19328+P22909); assay: Displacement of [3H]idazoxan from alpha-2 adrenergic receptor from rat brain cerebral cortex.; assay type: tissue-based
T2 sequence (P22086 whole entry): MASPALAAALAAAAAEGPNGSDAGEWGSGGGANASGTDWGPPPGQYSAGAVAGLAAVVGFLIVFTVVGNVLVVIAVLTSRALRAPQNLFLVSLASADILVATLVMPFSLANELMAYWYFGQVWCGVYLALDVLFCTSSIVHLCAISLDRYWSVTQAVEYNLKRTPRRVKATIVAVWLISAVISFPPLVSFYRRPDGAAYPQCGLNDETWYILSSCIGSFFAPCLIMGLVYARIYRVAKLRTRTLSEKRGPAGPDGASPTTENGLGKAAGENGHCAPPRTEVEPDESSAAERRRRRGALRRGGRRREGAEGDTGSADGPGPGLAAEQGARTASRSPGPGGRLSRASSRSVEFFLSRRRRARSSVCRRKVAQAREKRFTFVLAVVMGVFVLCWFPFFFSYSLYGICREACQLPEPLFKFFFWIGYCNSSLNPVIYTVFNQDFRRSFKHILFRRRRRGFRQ
T2 sequence (P19328 whole entry): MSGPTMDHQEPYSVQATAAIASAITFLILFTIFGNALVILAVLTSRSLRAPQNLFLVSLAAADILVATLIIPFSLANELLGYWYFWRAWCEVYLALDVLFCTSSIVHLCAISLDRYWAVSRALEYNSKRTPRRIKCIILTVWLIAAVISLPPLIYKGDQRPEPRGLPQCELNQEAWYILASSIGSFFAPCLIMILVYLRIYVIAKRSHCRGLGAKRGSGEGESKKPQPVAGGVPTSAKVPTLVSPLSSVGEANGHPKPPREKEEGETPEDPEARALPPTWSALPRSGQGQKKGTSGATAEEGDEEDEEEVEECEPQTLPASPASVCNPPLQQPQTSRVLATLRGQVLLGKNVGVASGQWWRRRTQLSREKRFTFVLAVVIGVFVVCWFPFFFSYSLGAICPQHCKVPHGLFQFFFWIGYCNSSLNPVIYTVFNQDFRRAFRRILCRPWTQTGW
T2 sequence (P22909 whole entry): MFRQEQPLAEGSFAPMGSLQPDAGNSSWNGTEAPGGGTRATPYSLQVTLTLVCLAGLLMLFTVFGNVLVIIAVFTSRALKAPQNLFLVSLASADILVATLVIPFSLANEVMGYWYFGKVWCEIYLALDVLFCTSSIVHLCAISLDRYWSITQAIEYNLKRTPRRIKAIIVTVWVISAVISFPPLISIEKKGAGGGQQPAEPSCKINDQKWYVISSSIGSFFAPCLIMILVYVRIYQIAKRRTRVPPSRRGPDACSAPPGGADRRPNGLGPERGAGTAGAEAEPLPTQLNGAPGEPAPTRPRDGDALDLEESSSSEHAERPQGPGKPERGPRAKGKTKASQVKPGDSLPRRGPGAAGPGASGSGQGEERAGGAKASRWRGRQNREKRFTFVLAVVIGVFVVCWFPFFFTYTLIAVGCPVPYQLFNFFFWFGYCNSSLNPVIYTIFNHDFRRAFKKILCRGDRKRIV
Summary of the method: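 Rat cerebral cortical membranes. Ki (nM) from displacement of saturable [3H]idazoxan binding at α2 sites.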

[3] = tested on: Rattus norvegicus; assay: Compound was evaluated in vivo for the reversal of maximal inhibitory effect of clonidine at 100 ug/kg(iv) in pithed rat vas deferens preparation; assay type: functional
[4] = tested on: Alpha-2 adrenergic receptor (Rattus norvegicus); assay: Compound was evaluated for its ability to antagonise the inhibitory activity of clonidine, relative to idazoxan at prejunctional alpha-2 adrenergic receptor in rat vas deferens.
[5] = tested on: Alpha-1 adrenergic receptor (Rattus norvegicus); assay: Compound was evaluated for its ability to antagonise the inhibitory activity of phenylephrine, relative to idazoxan at postjunctional alpha-1 adrenergic receptor in rat anococcygeus.
[6] = molecular target: T3, Adrenergic receptor alpha-1 (Rattus norvegicus) (UniProt P15823+P23944+P43140); assay: Compound was evaluated for the antagonist potency at postjunctional alpha-1 adrenergic receptor in pithed rat diastolic bp test; assay type: functional
Summary of the method: (§1)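 Pithed rats; iv dose (μg/kg) giving a 2-fold shift (DR2) of the cirazoline dose-response curve on diastolic blood pressure. Separate groups, n = 6 minimum.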

[7] = molecular target: T4, Adenosine receptor A1 (Rattus norvegicus) (UniProt P25099); assay: Compound was evaluated for its ability to antagonise the inhibitory activity of phenylephrine, relative to idazoxan at postjunctional alpha-1 adrenergic receptor in rat anococcygeus; assay type: functional
T4 sequence (whole entry): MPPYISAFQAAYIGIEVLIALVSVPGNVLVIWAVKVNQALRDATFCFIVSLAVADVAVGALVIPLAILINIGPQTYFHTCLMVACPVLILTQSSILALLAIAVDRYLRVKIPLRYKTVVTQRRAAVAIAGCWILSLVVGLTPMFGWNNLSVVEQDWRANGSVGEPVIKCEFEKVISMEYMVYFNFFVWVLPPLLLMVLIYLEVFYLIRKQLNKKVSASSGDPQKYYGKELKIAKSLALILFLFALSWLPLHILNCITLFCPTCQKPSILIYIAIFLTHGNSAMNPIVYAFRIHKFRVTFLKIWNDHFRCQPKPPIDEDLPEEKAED

[8] = molecular target: T3, Adrenergic receptor alpha-1 (Rattus norvegicus); assay: Compound was evaluated for the antagonist potency at postjunctional alpha-1 adrenergic receptor in pithed rat diastolic bp test,; assay type: functional; summary of the method: as §1
[9] = molecular target: Adenosine A2 receptor (Rattus norvegicus) (UniProt P29276+P30543); assay: Compound was evaluated for its ability to antagonise the inhibitory activity of clonidine, relative to idazoxan at prejunctional alpha-2 adrenergic receptor in rat vas deferens; assay type: functional, tissue-based

Row | Structure (SMILES) | Ki [1] | Ki [2] | AD50 [3] | also measured
1 | COC1(C2=NCCN2)COc2ccccc2O1 (single isomer, unassigned; (+)) [listing 1 of 2 here] | 27 nM | 0.36 nM | 0.00225 mg/kg | –
2 | C=C(C)C1(C2=NCCN2)COc2ccccc2O1 (single isomer, unassigned; (+)) [listing 1 of 2 here] | 46439 nM | 8734 nM | >14.444 mg/kg | –
3 | CC1(C2=NCCN2)COc2ccccc2O1 (single isomer, unassigned; (+)) [listing 1 of 2 here] | 285 nM | 2.4 nM | 0.0258 mg/kg | –
4 | C=C(C)C1(C2=NCCN2)COc2ccccc2O1 (single isomer, unassigned; (+)) [listing 2 of 2 here] | – | – | – | Antagonist potency [4]: 0.0003; Antagonist potency [5]: 0.03
5 | CC1(C2=NCCN2)COc2ccccc2O1 (single isomer, unassigned; (+)) [listing 2 of 2 here] | – | – | – | Antagonist potency [4]: 1.3; Antagonist potency [5]: 0.09
6 | COC1(C2=NCCN2)COc2ccccc2O1 (single isomer, unassigned; (+)) [listing 2 of 2 here] | – | – | – | Antagonist potency [6]: 58.9
7 | COC1(C2=NCCN2)COc2ccccc2O1 (single isomer, unassigned; (-)) [listing 1 of 2 here] | 6763 nM | 256 nM | 0.786 mg/kg | –
8 | CC1(C2=NCCN2)COc2ccccc2O1 (single isomer, unassigned; (-)) [listing 1 of 2 here] | 13329 nM | 487 nM | 2.567 mg/kg | –
9 | CC1(C2=NCCN2)COc2ccccc2O1 (single isomer, unassigned; (-)) [listing 2 of 2 here] | – | – | – | Antagonist potency [7]: < 0.023; Antagonist potency [4]: 0.005
10 | COC1(C2=NCCN2)COc2ccccc2O1 (single isomer, unassigned; (-)) [listing 2 of 2 here] | – | – | – | Antagonist potency [8]: 12800
11 | COC1(C2=NCCN2)COc2ccccc2O1 (stereo in doubt; 4) [listing 1 of 2 here] | 66 nM | 0.8 nM | 0.00268 mg/kg | –
12 | COC1(C2=NCCN2)COc2ccccc2O1 (stereo in doubt; 4) [listing 2 of 2 here] | – | – | – | Antagonist potency [6]: 176
13 | CC1(C2=NCCN2)COc2ccccc2O1 (stereo in doubt; 7) [listing 1 of 2 here] | 449 nM | 4.4 nM | 0.0527 mg/kg | –
14 | CC1(C2=NCCN2)COc2ccccc2O1 (stereo in doubt; 7) [listing 2 of 2 here] | – | – | – | Antagonist potency [9]: 0.67; Antagonist potency [5]: 0.28
15 | C=C(C)C1(C2=NCCN2)COc2ccccc2O1 (stereo in doubt; 10) [listing 1 of 2 here] | 1794 nM | 16.3 nM | 0.0712 mg/kg | –
16 | C=C(C)C1(C2=NCCN2)COc2ccccc2O1 (stereo in doubt; 10) [listing 2 of 2 here] | – | – | – | Antagonist potency [4]: 0.4; Antagonist potency [5]: 0.07
17 | C=C(C)C1(C2=NCCN2)COc2ccccc2O1 (stereo in doubt; 12) [listing 1 of 2 here] | 1473 nM | 8 nM | 0.0539 mg/kg | –
18 | C=C(C)C1(C2=NCCN2)COc2ccccc2O1 (stereo in doubt; 12) [listing 2 of 2 here] | – | – | – | Antagonist potency [4]: 0.8; Antagonist potency [5]: 0.6
